Read-outs that look alike come from different tables or passages of the source. Values belong to the compound of their own block, whether it stands above or below them.
What was measured:
HUVEC [1] = test: DCF-DA assay of ROS levels in HUVEC; assay type: cell-based, human; conditions: HUVEC treated with 10 μM, data not shown
SIRT1 = test: Immunoblot of Ac-p53; assay type: cell-based, human; conditions: for Immunoblot Ac-p53: compound treated HUVEC lysates, 24 h, signal relative to DMSO = 1.0
Procedure, shortened: (§1)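 HUVEC were exposed to test compound for 24 h, typically at 5 μM (some up to 10 μM), with DMSO as negative control. Lysates were immunoblotted for Met-14-3-3γ, 14-3-3γ, Ac-p53 and total p53. Band densities were taken as Met-14-3-3γ/14-3-3γ and Ac-p53/p53 per lane, relative to DMSO = 1.0. Ac-p53 was scored −(<2.0), +(2.0–7.0), ++(7.1–11.6), +++(>11.6).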

hMetAP1 = hMetAP1 (Homo sapiens, UniProt P53582); test: human MetAP1 enzyme assay; assay type: biochemical; conditions: for IC50: 10 μM Co2+; for b = bottom value in the dose-response curve, hMetAP1: noted only when above 15%
Jurkat-T = test: Jurkat T proliferation assay, 3H-T uptake; assay type: cell-based; conditions: Homo sapiens, Jurkat, read-out: IC50 3H-T Uptake Jurkat-T
HUVEC [2] = test: HUVEC cell-viability assay using calcein-AM; assay type: cell-based, human; conditions: Homo sapiens, HUVEC, read-out: IC50 Calcein-AM HUVEC
hMetAP2 = hMetAP2 (Homo sapiens, UniProt P50579); test: human MetAP2 enzyme assay; assay type: biochemical
HUVEC [3] = test: HUVEC proliferation assay using [3H]-thymidine incorporation; assay type: cell-based, human
HFF = HFF cell-viability assay using calcein-AM; assay type: cell-based, human; conditions: for IC50: Homo sapiens, HFF, read-out: IC50 Calcein-AM HFF
HeLa = HeLa proliferation assay, 3H-T uptake; assay type: cell-based; conditions: Homo sapiens, HeLa, read-out: IC50 3H-T Uptake HeLa
MetAP = test: Immunoblot of Met-14-3-3γ; assay type: cell-based, human; conditions: for Immunoblot Met-14-3-3γ: compound treated HUVEC lysates, 24 h, signal relative to DMSO = 1.0
Procedure, shortened: as §1

[4] = Metal complexation by UV-vis spectra in MetAP assay buffer; assay type: physicochemical; conditions: 10 μM in MetAP assay buffer
Procedure, shortened: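 UV–vis absorption spectra recorded for the test compound at 10 μM in MetAP assay buffer, without and with metal ions. Metals were added as MnCl2 or CoCl2 at 10 μM, a buffer and metal level chosen to emulate the enzyme assay. Complexation was read as shifts in λmax and changes in band intensity.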

sirtuin 1 (SIRT1) = conditions: read-out: IC50 SIRT1; cited from earlier work
HUVEC [5] = test: Cytotoxicity seen on treatment of HUVEC for immunoblotting; assay type: cell-based, human; conditions: 0.5 μM for 24 h
[6] = Homo sapiens, HUVEC, read-out: IC50 HUVEC
[7] = Homo sapiens, HUVEC, read-out: IC50 HUVEC, proliferation, 3H-T uptake
[8] = up to 10 μM, HUVEC, data not shown
[9] = read-out: IC50 hMetAP1, enzyme assay
[10] = read-out: IC50 hMetAP2, enzyme assay, 10 μM Mn2+

hMetAP2, sequence (P50579 whole entry): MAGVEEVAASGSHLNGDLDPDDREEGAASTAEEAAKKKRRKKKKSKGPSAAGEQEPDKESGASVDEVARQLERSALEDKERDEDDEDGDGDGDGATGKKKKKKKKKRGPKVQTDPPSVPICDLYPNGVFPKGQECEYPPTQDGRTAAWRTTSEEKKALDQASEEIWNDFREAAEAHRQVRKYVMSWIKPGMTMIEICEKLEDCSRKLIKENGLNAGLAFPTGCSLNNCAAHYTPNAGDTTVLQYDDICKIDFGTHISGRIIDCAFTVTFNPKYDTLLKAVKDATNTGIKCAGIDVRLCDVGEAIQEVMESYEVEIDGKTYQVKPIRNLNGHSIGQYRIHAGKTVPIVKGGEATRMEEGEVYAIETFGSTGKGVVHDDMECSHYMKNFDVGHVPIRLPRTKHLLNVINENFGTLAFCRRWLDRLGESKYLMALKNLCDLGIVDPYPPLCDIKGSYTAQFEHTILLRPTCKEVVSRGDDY

Compound: O=Nc1ccc(O)c2ncccc12 [Entry 33, 5-nitrosoquinolin-8-ol]
ROS levels (DCF-DA) (HUVEC [1]): failed to observe any significant increase
Immunoblot Ac-p53 (SIRT1): + (+, 2.0–7.0)
IC50 (hMetAP1; IC50 hMetAP1, enzyme assay): > 15 µM
IC50 (Jurkat-T): 0.36 ± 0.07 µM
IC50 (HUVEC [2]): 3.72 ± 0.8 µM
IC50 (hMetAP2): > 50 µM
IC50 (HUVEC [3]; [6]): 0.364 ± 0.2 µM
b = bottom value of the curve, Calcein-AM HFF (HFF): 17%
IC50 (HFF): 9.08 ± 1.2 µM
IC50 (HeLa): 0.64 ± 0.2 µM
Immunoblot Met-14-3-3γ (MetAP): − (−, >1.5)
affinity for Mn2+ (UV-vis) [4]: very little affinity

Compound: O=[N+]([O-])c1ccc(O)c2ncccc12 [Entry 5, Nitroxoline, reference compound]
IC50 (sirtuin 1 (SIRT1)): 20.2 µM
Immunoblot Ac-p53 (SIRT1): ++ (++, 7.1–11.6)
IC50 (Jurkat-T): 1.58 ± 0.3 µM
IC50 (HUVEC [2]): 5.13 ± 1.2 µM
inhibition at 10 µM (hMetAP2; read-out: inhibition of MetAP2 activity in HTS): > 90%
IC50 (HUVEC [3]; [7]): 1.9 ± 0.3 µM
b = bottom value of the curve, Calcein-AM HFF (HFF): 21%
IC50 (HFF): 3.69 ± 1 µM
IC50 (HeLa): 3.97 ± 0.9 µM
Immunoblot Met-14-3-3γ (MetAP): + (+, ≥1.5)

Compound: O=C(Nc1cc(Cl)cc(Cl)c1)Oc1ccc(Cl)c2cccnc12 [Entry 24, 5-Chloroquinolin-8-yl 3,5-dichlorophenylcarbamate]
cytotoxicity in HUVEC (HUVEC [5]): not enough cells were left
IC50 (hMetAP1; IC50 hMetAP1, enzyme assay): > 15 µM
IC50 (HUVEC [2]): 0.746 ± 0.19 µM
IC50 (hMetAP2): 0.024 ± 0.007 µM
IC50 (HUVEC [3]; [7]): 0.324 ± 0.06 µM
b = bottom value of the curve, Calcein-AM HFF (HFF): 17%
IC50 (HFF): 2.69 ± 0.5 µM
complexation with Mn2+ and Co2+ ions (UV-vis) [4]: lack of complexation

IC50 (hMetAP1; IC50 hMetAP1, enzyme assay): 21 µM
b = bottom value in the dose-response curve, hMetAP1 (hMetAP1): 19%
IC50 (Jurkat-T): 0.82 ± 0.15 µM
IC50 (hMetAP2): > 15 µM
IC50 (HeLa): 1.03 ± 0.2 µM
Compound: Cc1ccc(S(=O)(=O)Nc2ccc([N+](=O)[O-])c3cccnc23)cc1 [Entry 55, 4-methyl-N-(5-nitroquinolin-8-yl)benzene-sulfonamide]
Immunoblot Ac-p53 (SIRT1): − (−, <2.0)
effect on the levels of Ac-p53 (SIRT1; [8]): no effect
IC50 (HUVEC [2]): 1.46 ± 0.21 µM
IC50 (HUVEC [3]; [6]): 0.305 ± 0.07 µM
b = bottom value of the curve, Calcein-AM HFF (HFF): 21%
IC50 (HFF): 0.783 ± 0.11 µM
Immunoblot Met-14-3-3γ (MetAP): − (−, >1.5)
effect on the levels of Met-14-3-3γ (MetAP; [8]): no effect

Compound: O=C(Nc1ccc(O)c2ncccc12)c1ccccc1 [Entry 40]
Immunoblot Ac-p53 (SIRT1): +++ (+++, >11.6)
IC50 (hMetAP1; [9]): 6.45 µM
IC50 (hMetAP2; [10]): > 40 µM
IC50 (HUVEC [3]; read-out: IC50 HUVEC, proliferation, 3H-T uptake): 0.789 ± 0.11 µM
Immunoblot Met-14-3-3γ (MetAP): + (+, ≥1.5)
complexation with Mn2+ and Co2+ ions (UV-vis) [4]: signs of complex formation

Compound: Cc1ccc(S(=O)(=O)Nc2ccc(N=O)c3cccnc23)cc1 [Entry 54, 4-methyl-N-(5-nitrosoquinolin-8-yl)benzene-sulfonamide]
Immunoblot Ac-p53 (SIRT1): − (−, <2.0)
IC50 (hMetAP1; IC50 hMetAP1, enzyme assay): 10.5 ± 0.9 µM
b = bottom value in the dose-response curve, hMetAP1 (hMetAP1): 18%
IC50 (Jurkat-T): 0.45 ± 0.05 µM
IC50 (HUVEC [2]): 1.32 ± 0.2 µM
IC50 (hMetAP2): > 15 µM
IC50 (HUVEC [3]; [6]): 0.204 ± 0.02 µM
b = bottom value of the curve, Calcein-AM HFF (HFF): 22%
IC50 (HFF): 0.782 ± 0.13 µM
IC50 (HeLa): 0.59 ± 0.1 µM
Immunoblot Met-14-3-3γ (MetAP): + (+, ≥1.5)
complexation with Mn2+ and Co2+ ions (UV-vis) [4]: formation of chelates

Compound: CN(C)S(=O)(=O)Oc1ccc([N+](=O)[O-])c2cccnc12 [Entry 48, 5-nitroquinolin-8-yl dimethylsulfamate]
concentration of maximal sirtuin inhibition (biphasic mode) (SIRT1; HUVEC immunoblot, Ac-p53): around 2 μM
Immunoblot Ac-p53 (SIRT1): +++ (+++, >11.6)
IC50 (hMetAP1; [9]): > 15 µM
IC50 (Jurkat-T): 1.73 ± 0.2 µM
IC50 (HUVEC [2]): 4.21 ± 1.4 µM
IC50 (hMetAP2; [10]): 0.057 ± 0.015 µM
IC50 (HUVEC [3]; [6]): 0.77 ± 0.1 µM
b = bottom value of the curve, Calcein-AM HFF (HFF): 23%
IC50 (HFF): 2.26 ± 0.3 µM
IC50 (HeLa): 2.41 ± 0.8 µM
Immunoblot Met-14-3-3γ (MetAP): + (+, ≥1.5)
complexation with Mn2+ and Co2+ ions (UV-vis) [4]: does form chelates
